Test results as given in ChEMBL document CHEMBL3763022, “Potent dual inhibitors of Plasmodium falciparum M1 and M17 aminopeptidases through optimization of S1 pocket interactions” (Eur J Med Chem, 2016).
≈ marks a conversion by molar mass, not a printed value.

Tests used:
[1] = Inhibition of recombinant Plasmodium falciparum M17 aminopeptidase using H-Leu-NHMec as substrate preincubated for 10 mins followed by addition of substrate by spectrofluorimetric analysis
Procedure, shortened: (§1)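 E. coli-expressed enzymes, purified by Ni-NTA and size exclusion. Preincubation 10 min at 37°C with inhibitor: M1 in 100 mM Tris pH 8.0; M17 in 50 mM Tris pH 8.0, 2 mM CoCl2. Substrate H-Leu-NHMec kept below Km. Fluorescence ex 355/em 460 nm followed to steady-state velocity. Inhibitor range 500pM–500 μM. Ki from Dixon plots (1/V vs [I]).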

[2] = Inhibition of recombinant Plasmodium falciparum M1 aminopeptidase using H-Leu-NHMec as substrate preincubated for 10 mins followed by addition of substrate by spectrofluorimetric analysis; procedure, shortened: as §1
Plasmodium falciparum [3] = assay: Antiparasitic activity against Plasmodium falciparum 3D7 assessed as growth inhibition after 72 hrs by DAPI staining-based confocal image analysis; format: functional, organism-based; conditions: 3D7, 72 h
Procedure, shortened: (§2)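 Sorbitol-synchronised ring-stage parasites in human O+ erythrocytes at 2% parasitaemia, 0.3% haematocrit, incubated 72 h at 37 °C (5% CO2) with three-step log serial dilutions from 20 μM top, 0.4% DMSO final. Staining with DAPI/saponin/Triton X/EDTA in PBS, confocal imaging, parasite count.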

HEK293 = assay: Cytotoxicity against HEK293 cells assessed as cell viability after 72 hrs by resazurin assay; format: cell-based; conditions: human, hek293, 72 h
Procedure, shortened: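 HEK293 cells in DMEM with 10% FCS, seeded at 2000 cells/well and left to adhere overnight. Compound dose response with top final 40 μM, 0.4% DMSO. Exposure 72 h at 37 °C, 5% CO2. Medium then replaced by 44 μM resazurin in serum-free DMEM for 4-6 h. Fluorescence read at ex/em 530/595 nm.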

Plasmodium falciparum [4] = assay: Antiparasitic activity against chloroquine/quinine/pyrimethamine/sulfadoxine/NITD609-resistant Plasmodium falciparum Dd2 clone 2 assessed as growth inhibition after 72 hrs by DAPI staining-based confocal image analysis; format: functional, organism-based; conditions: Dd2, 72 h; procedure, shortened: as §2
Plasmodium falciparum [5] = assay: Antiparasitic activity against Plasmodium falciparum Dd2 assessed as growth inhibition after 72 hrs by DAPI staining-based confocal image analysis; format: functional, organism-based; conditions: Dd2, 72 h; procedure, shortened: as §2
[6] = Intrinsic clearance in mouse liver microsomes assessed per mg of protein at 1 uM by LC/MS analysis; format: ADME; conditions: read-out: CLH
Procedure, shortened: (§3)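 Human or mouse liver microsomes, 0.4 mg/mL protein in 0.1 M phosphate pH 7.4, with 1 µM compound at 37°C. Reactions started with an NADPH-regenerating system (NADP, glucose-6-phosphate, G6P dehydrogenase) plus MgCl2. Quenched with ice-cold acetonitrile at time points from 0 to 60 min. Parent compound remaining in supernatant measured by LC-MS.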

[7] = Kinetic solubility of compound in phosphate buffer at pH 6.5 by nephelometry; format: physicochemical; conditions: read-out: Kinetic_solubility
Procedure, shortened: (§4)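 DMSO stock serially diluted and spiked into pH 6.5 phosphate buffer or 0.01 M HCl (about pH 2.0), final 1% DMSO. Solubility range determined by nephelometry.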

[8] = Apparent half life in human plasma incubated for 4 hrs by UPLC/MC analysis; format: ADME, cell-free; conditions: read-out: t1/2(app)
Procedure, shortened: (§5)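 Pooled plasma (human n=3 donors; mouse from multiple animals), thawed and spiked to nominal 500 ng/mL test compound, final 0.2% DMSO and 0.4% acetonitrile (v/v). Incubated at 37°C, 4 h human or 6 h mouse. Duplicate samples taken at time points and snap-frozen. Quantified by UPLC/MS against matched-plasma standards. Half-life obtained by exponential decay fit of % remaining.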

[9] = Kinetic solubility of compound in HCl at pH 2 by nephelometry; format: physicochemical; conditions: read-out: Kinetic_solubility; procedure, shortened: as §4
[10] = Intrinsic clearance in human liver microsomes assessed per mg of protein at 1 uM by LC/MS analysis; format: ADME; conditions: read-out: CLH; procedure, shortened: as §3
[11] = Apparent half life in mouse plasma incubated for 6 hrs by UPLC/MC analysis; format: ADME, cell-free; conditions: read-out: t1/2(app); procedure, shortened: as §5
[12] = Half life in mouse liver microsomes at 1 uM by LC/MS analysis; format: ADME; procedure, shortened: as §3
[13] = Partition coefficient, log D of the compound at pH 7.4 by HPLC method; format: physicochemical; conditions: octanol/water
Procedure, shortened: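 LogD estimated by gradient HPLC (Lombardo-derived method). C18-type Hydro-RP column with 50 mM ammonium acetate pH 7.4 and an acetonitrile gradient of 0–100% over 13.5 min. UV detection at 220/254 nm. Retention compared with nine standards of shake-flask-determined partition coefficients.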

[14] = Half life in human liver microsomes at 1 uM by LC/MS analysis; format: ADME; procedure, shortened: as §3

SMILES	Ki [1]	Ki [2]	IC50 (Plasmodium falciparum [3])	Activity (HEK293)	IC50 (Plasmodium falciparum [4])	IC50 (Plasmodium falciparum [5])	other results
CC(C)(C)OC(=O)NC(C(=O)NO)c1ccc(-c2cccc(/C(N)=N\O)c2)cc1 (configuration not stated)	140 nM	1100 nM	679 nM	Non-toxic	–	–	–
CC(C)(C)C(=O)NC(C(=O)NO)c1ccc(-c2ccc(F)cc2)cc1 (configuration not stated)	33 nM	6500 nM	126 nM	Non-toxic	193 nM	225 nM	–
CC(C)(C)OC(=O)NC(C(=O)NO)c1ccc(-c2ccc(C(F)(F)F)cc2)cc1 (configuration not stated)	470 nM	> 500000 nM	–	–	–	–	–
CC(C)(C)OC(=O)NC(C(=O)NO)c1ccc(-c2ccccc2)cc1 (configuration not stated)	55 nM	37000 nM	–	–	–	–	–
CC(C)(C)C(=O)NC(C(=O)NO)c1ccc(-c2c(F)cccc2F)cc1 (configuration not stated)	13 nM	4800 nM	142 nM	Non-toxic	246 nM	251 nM	–
CC(C)(C)OC(=O)NC(C(=O)NO)c1ccc(Br)cc1 (configuration not stated)	80 nM	27 nM	293 nM	Non-toxic	–	–	–
CC(C)(C)C(=O)NC(C(=O)NO)c1ccc(-c2ccsc2)cc1 (configuration not stated)	9.1 nM	640 nM	103 nM	Non-toxic	100 nM	110 nM	–
Cn1cc(-c2ccc(CC(NC(=O)OC(C)(C)C)C(=O)NO)cc2)cn1 (configuration not stated)	14000 nM	120000 nM	–	–	–	–	–
C[C@H]1[C@H](OC(=O)CCC(=O)O)O[C@@H]2O[C@@]3(C)CC[C@H]4[C@H](C)CC[C@@H]1[C@@]24OO3 [ARTESUNATE]	–	–	–	–	0.9 nM	1.3 nM	–
CC(C)(C)OC(=O)NC(C(=O)NO)c1ccc(-c2ccccc2C(F)(F)F)cc1 (configuration not stated)	120 nM	750 nM	–	–	–	–	–
CC(C)(C)OC(=O)NC(Cc1ccc(I)cc1)C(=O)NO (configuration not stated)	21000 nM	4300 nM	–	–	–	–	–
CC(C)(C)OC(=O)NC(Cc1ccc(F)cc1)C(=O)NO (configuration not stated)	2800 nM	18000 nM	–	–	–	–	–
CC(C)(C)C(=O)NC(C(=O)NO)c1ccc(F)cc1 (configuration not stated)	29 nM	4000 nM	1530 nM	Non-toxic	2090 nM	2010 nM	–
CC(C)(C)OC(=O)NC(C(=O)NO)c1ccc(-c2cccc(C(F)(F)F)c2)cc1 (configuration not stated)	140 nM	2900 nM	–	–	–	–	–
CC(C)(C)C(=O)NC(C(=O)NO)c1ccc(-c2ccccc2F)cc1 (configuration not stated)	12 nM	1600 nM	131 nM	Non-toxic	210 nM	207 nM	–
CC(C)(C)C(=O)NC(C(=O)NO)c1ccc(-c2cc(F)c(F)c(F)c2)cc1 (configuration not stated)	60 nM	78 nM	126 nM	Non-toxic	107 nM	189 nM	microsomal CLint at 1 µM [6]: 25 µL/min/mg; solubility kinetic [7]: 12.5 µg/mL (≈ 32.9 µM); half-life [8]: > 17 h; solubility kinetic [9]: 12.5 µg/mL (≈ 32.9 µM); microsomal CLint at 1 µM [10]: 8 µL/min/mg; half-life [11]: > 25 h; half-life at 1 µM [12]: 1.15 h; logD [13]: 3; half-life at 1 µM [14]: 3.68 h
CC(C)(C)OC(=O)NC(C(=O)NO)c1ccc(-c2ccsc2)cc1 (configuration not stated)	64 nM	20000 nM	–	–	–	–	–
CC(C)(C)OC(=O)NC(C(=O)NO)c1ccc(-c2cc(F)c(F)c(F)c2)cc1 (configuration not stated)	200 nM	19000 nM	–	–	–	–	–
CC(C)(C)C(=O)NC(C(=O)NO)c1ccc(-c2ccc(F)cc2F)cc1 (configuration not stated)	5.2 nM	2500 nM	109 nM	Non-toxic	216 nM	164 nM	–
CC(C)(C)C(=O)NC(C(=O)NO)c1ccc(-c2cccc(F)c2)cc1 (configuration not stated)	6.2 nM	550 nM	162 nM	Non-toxic	316 nM	226 nM	–
CC(C)(C)OC(=O)NC(C(=O)NO)c1ccc(F)cc1 (configuration not stated)	1700 nM	5300 nM	–	–	–	–	–
